Measurements: ChEMBL document CHEMBL1125776, “Enantioselective and diastereoselective hydroxylation of bufuralol. Absolute configuration of the 7-(1-hydroxyethyl)-2-[1-hydroxy-2-(tert-butylamino)ethyl]benzofurans, the benzylic hydroxylation metabolites” (J Med Chem, 1991)

Assays:
Homo sapiens [1] = species: Homo sapiens; assay: Compound was tested for the rate of formation in human liver microsomes 116; assay type: functional
How it was run: (§1)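 Human liver microsomes from frozen bank tissue, washed and resuspended in 100 mM potassium phosphate/20% glycerol/1 mM EDTA, pH 7.4. Incubated with (1'R)- or (1'S)-bufuralol 200 μM, 3 mg protein, NADP+ 1 mM, glucose 6-phosphate 20 mM, MgCl2 10 mM, G6PDH 5 units, 0.20 M phosphate pH 7.4, 37 °C, 30 min. Benzylic alcohols derivatized with (R)-PEIC, reversed-phase HPLC at 248 nm against internal standard, calibration 2-10 μg.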

Homo sapiens [2] = species: Homo sapiens; assay: Compound was tested for the rate of formation in human liver microsomes 108; assay type: functional; how it was run: as §1
Homo sapiens [3] = species: Homo sapiens; assay: Compound was tested for the rate of formation in human liver microsomes 112; assay type: functional; how it was run: as §1
Homo sapiens [4] = species: Homo sapiens; assay: Mean of rate of formation in all human liver microsomes.; assay type: functional, organism-based; parameters: unit not given here; how it was run: as §1
Homo sapiens [5] = species: Homo sapiens; assay: Compound was tested for the rate of formation in human liver microsomes 114; assay type: functional; how it was run: as §1
Rattus norvegicus = species: Rattus norvegicus; assay: Compound was tested for the rate of formation in rat liver microsomes; assay type: functional
How it was run: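 Liver microsomes from male Sprague-Dawley rats (~150 g) prepared at 0-4 °C. Incubated with (1'R)- or (1'S)-bufuralol 200 μM, 3 mg protein, NADP+ 1 mM, glucose 6-phosphate 20 mM, MgCl2 10 mM, G6PDH 5 units, 0.20 M phosphate pH 7.4, 37 °C, 30 min. Alcohol diastereomers derivatized with (R)-PEIC, reversed-phase HPLC at 248 nm against internal standard, calibration 10-60 μg.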

SMILES | Rate of formation (pM min-1 (mg of protein)-1) (Homo sapiens [1]) | Rate of formation (pM min-1 (mg of protein)-1) (Homo sapiens [2]) | Rate of formation (pM min-1 (mg of protein)-1) (Homo sapiens [3]) | Mean (Homo sapiens [4]) | Rate of formation (pM min-1 (mg of protein)-1) (Homo sapiens [5]) | Rate of formation (pM min-1 (mg of protein)-1) (Rattus norvegicus)
C[C@@H](O)c1cccc2cc([C@H](O)CNC(C)(C)C)oc12 | 75.3 | 74.5 | 54.5 | 66.5 | 61.7 | 2270
C[C@H](O)c1cccc2cc([C@@H](O)CNC(C)(C)C)oc12 | 74.9 | 101 | 32 | 66.6 | 58.8 | 96.1
C[C@@H](O)c1cccc2cc([C@@H](O)CNC(C)(C)C)oc12 | 83.3 | 86.5 | 48.9 | 70.2 | 62.1 | 741
C[C@H](O)c1cccc2cc([C@H](O)CNC(C)(C)C)oc12 | 355 | 363 | 136 | 266 | 211 | 500
